Experimental data taken from ChEMBL document CHEMBL4145471, “New 1,5 and 2,5-disubstituted tetrazoles-dependent activity towards surface barrier of Candida albicans” (Eur J Med Chem, 2018).

Key:
[1] = system: Candida albicans; assay: Synergistic antifungal activity against Candida albicans ATCC 90028 at 5 ug/ml after 48 hrs in presence of 20 ug/ml fluconazol by checkerboard assay relative to control; assay type: functional
Procedure, shortened: (§1)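 Checkerboard in C. albicans ATCC 90028, inoculum prepared per CLSI M27-A3 in RPMI. Fluconazole serially diluted 80-1.25 µg/mL across the plate against the partner compound at 80-1.25 µg/mL final. Incubated 48 h at 35°C. Metabolic activity read by XTT reduction at 475 nm (660 nm reference), given as % of the untreated growth control.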

[2] = system: Candida albicans; assay: Synergistic antifungal activity against Candida albicans ATCC 90028 at 5 ug/ml after 48 hrs in presence of 40 ug/ml fluconazol by checkerboard assay relative to control; assay type: functional; procedure, shortened: as §1
[3] = system: Candida albicans; assay: Antifungal activity against Candida albicans ATCC 90028 assessed as metabolic activity at 40 ug/ml after 48 hrs in presence of 20 ug/ml fluconazol by XTT assay relative to control
[4] = system: Candida albicans; assay: Synergistic antifungal activity against Candida albicans ATCC 90028 at 2.5 ug/ml after 48 hrs in presence of 10 ug/ml fluconazol by checkerboard assay relative to control; assay type: functional
Procedure, shortened: (§2)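 Checkerboard microdilution (M27-A3) on C. albicans ATCC 90028 in RPMI 1640: fluconazole (80-1.25 µg/mL) crossed with tetrazole (80-1.25 µg/mL final), incubated at 35°C for 48 h. Growth by OD405 at 18 and 48 h, endpoint taken as 100% inhibition. FIC index = sum of the two agents' FICs; <1 synergism, >1 antagonism.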

[5] = system: Candida albicans; assay: Antifungal activity against Candida albicans ATCC 90028 assessed as inhibition of metabolic activity at 2.5 ug/ml after 48 hrs in presence of 10 ug/ml fluconazol by XTT assay relative to control; assay type: functional; conditions: values are per cent of control
Procedure, shortened: (§3)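 C. albicans ATCC 90028 in checkerboard: fluconazole serial dilutions (80-1.25 µg/mL) crossed with tetrazole (80-1.25 µg/mL final), M27-A3 inoculum in RPMI 1640, 35°C for 48 h. Metabolic activity measured by XTT reduction, read at 475 nm (660 nm reference). Activity expressed relative to untreated growth control absorbance.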

[6] = system: Candida albicans; assay: Synergistic antifungal activity against Candida albicans ATCC 90028 at 1.25 ug/ml after 48 hrs in presence of 40 ug/ml fluconazol by checkerboard assay relative to control; assay type: functional
Procedure, shortened: (§4)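 Checkerboard per M27-A3 against ATCC 90028: fluconazole at 80–1.25 µg/mL horizontally and partner compound at 80–1.25 µg/mL vertically, 100 µL yeast inoculum per well, 35°C for 48 h. After 48 h, metabolic activity was measured by XTT reduction at 475 nm (660 nm reference) relative to untreated growth control. FIC index is the sum of the FICs; <1 was defined as synergism and >1 as antagonism.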

[7] = system: Candida albicans; assay: Antifungal activity against Candida albicans ATCC 90028 assessed as inhibition of metabolic activity at 5 ug/ml after 48 hrs in presence of 20 ug/ml fluconazol by XTT assay relative to control; assay type: functional; conditions: values are per cent of control
Procedure, shortened: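 Checkerboard against strain ATCC 90028, inoculum per M27-A3: fluconazole 80-1.25 µg/mL on one axis, tetrazole 80-1.25 µg/mL on the other. Plates at 35°C for 48 h, then XTT metabolic reduction read at 475 nm (660 nm reference). Activity is the drop in mean absorbance against untreated growth control. FICs and their summed FIC index are taken at 50% reduction in metabolic activity.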

[8] = system: Candida albicans; assay: Antifungal activity against Candida albicans ATCC 90028 assessed as inhibition of metabolic activity at 5 ug/ml after 48 hrs in presence of 2.5 ug/ml fluconazol by XTT assay relative to control; assay type: functional; conditions: values are per cent of control; procedure, shortened: as §3
[9] = system: Candida albicans; assay: Antifungal activity against Candida albicans ATCC 90028 at 2 ug/ml after 18 hrs relative to control; assay type: functional
Procedure, shortened: (§5)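 Planktonic broth microdilution per M27-A3 in MOPS-buffered RPMI 1640 (pH 7.0), final inoculum 1.8×10^3 cells/mL, compounds 0.0313–16 µg/mL from 1600 µg/mL stocks in ethanol or DMSO. Incubated at 35°C without agitation; OD405 read at 18 and 48 h. % inhibition was derived from test, sterility (no inoculum) and solvent growth-control wells. Amphotericin B at 0.5 µg/mL served as the 100% control.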

[10] = system: Candida albicans; assay: Synergistic antifungal activity against Candida albicans ATCC 90028 at 20 ug/ml after 48 hrs in presence of 2.5 ug/ml fluconazol by checkerboard assay relative to control; assay type: functional; procedure, shortened: as §2
[11] = system: Candida albicans; assay: Antifungal activity against Candida albicans ATCC 90028 at 16 ug/ml after 48 hrs relative to control; assay type: functional; procedure, shortened: as §5
[12] = system: Candida albicans; assay: Antifungal activity against Candida albicans ATCC 90028 assessed as metabolic activity at 20 ug/ml after 48 hrs in presence of 20 ug/ml fluconazol by XTT assay relative to control; conditions: ATCC 90028, 48 h
[13] = system: Candida albicans; assay: Antifungal activity against Candida albicans ATCC 90028 assessed as metabolic activity at 20 ug/ml after 48 hrs in presence of 80 ug/ml fluconazol by XTT assay relative to control
[14] = system: Candida albicans; assay: Synergistic antifungal activity against Candida albicans ATCC 90028 at 40 ug/ml after 48 hrs in presence of 2.5 ug/ml fluconazol by checkerboard assay relative to control; assay type: functional; procedure, shortened: as §2
[15] = system: Candida albicans; assay: Synergistic antifungal activity against Candida albicans ATCC 90028 at 20 ug/ml after 48 hrs in presence of 5 ug/ml fluconazol by checkerboard assay relative to control; assay type: functional; procedure, shortened: as §1
[16] = system: Candida albicans; assay: Antifungal activity against Candida albicans ATCC 90028 at 1 ug/ml after 18 hrs relative to control; assay type: functional; procedure, shortened: as §5
[17] = system: Candida albicans; assay: Antifungal activity against Candida albicans ATCC 90028 at 0.125 ug/ml after 18 hrs relative to control; assay type: functional; procedure, shortened: as §5
[18] = system: Candida albicans; assay: Synergistic antifungal activity against Candida albicans ATCC 90028 at 1.25 ug/ml after 48 hrs in presence of 10 ug/ml fluconazol by checkerboard assay relative to control; assay type: functional; procedure, shortened: as §4
[19] = system: Candida albicans; assay: Antifungal activity against Candida albicans ATCC 90028 assessed as metabolic activity at 80 ug/ml after 48 hrs in presence of 80 ug/ml fluconazol by XTT assay relative to control; conditions: ATCC 90028, 48 h
[20] = system: Candida albicans; assay: Antifungal activity against Candida albicans ATCC 90028 assessed as metabolic activity at 40 ug/ml after 48 hrs in presence of 1.25 ug/ml fluconazol by XTT assay relative to control
[21] = system: Candida albicans; assay: Synergistic antifungal activity against Candida albicans ATCC 90028 at 40 ug/ml after 48 hrs in presence of 20 ug/ml fluconazol by checkerboard assay relative to control; assay type: functional; procedure, shortened: as §1
[22] = system: Candida albicans; assay: Antifungal activity against Candida albicans ATCC 90028 at 0.5 ug/ml after 48 hrs relative to control; assay type: functional; procedure, shortened: as §5

SMILES: ClCCCn1nnnc1-c1ccccc1Cl
- growth inhibition (GI) [1]: 99.67%
- growth inhibition (GI) [2]: 99.25%
- Metabolic activity [3]: 74.1%
- growth inhibition (GI) [4]: 99.75%
- residual activity [5]: 64.55%
- growth inhibition (GI) [6]: 99.16%
- residual activity [7]: 73.79%
- residual activity [8]: 68.03%
- Activity [9]: 97.4%
- growth inhibition (GI) [10]: 99.25%
- Activity [11]: 99.39%
- Metabolic activity at 20 µg/mL [12]: 67.8%
- Metabolic activity [13]: 81.77%
- growth inhibition (GI) [14]: 99.14%
- growth inhibition (GI) [15]: 99.02%
- Activity [16]: 93.49%
- Activity [17]: 100%
- growth inhibition (GI) [18]: 99.66%
- Metabolic activity at 80 µg/mL [19]: 53.2%
- Metabolic activity [20]: 13.59%
- growth inhibition (GI) [21]: 99.53%
- Activity [22]: 99.22%

SMILES: CCOC(=O)CCn1nnc(-c2ccccc2)n1
- growth inhibition (GI) [1]: 99.58%
- growth inhibition (GI) [2]: 99.51%
- Metabolic activity [3]: 54.82%
- growth inhibition (GI) [4]: 99.49%
- residual activity [5]: 71.01%
- growth inhibition (GI) [6]: 99.46%
- residual activity [7]: 67.66%
- residual activity [8]: 80.73%
- Activity [9]: 99.35%
- growth inhibition (GI) [10]: 99.63%
- Activity [11]: 99.65%
- Metabolic activity at 20 µg/mL [12]: 57.3%
- Metabolic activity [13]: 94.76%
- growth inhibition (GI) [14]: 99.74%
- growth inhibition (GI) [15]: 98.72%
- Activity [16]: 85.06%
- Activity [17]: 99.13%
- growth inhibition (GI) [18]: 99.65%
- Metabolic activity at 80 µg/mL [19]: 40%
- Metabolic activity [20]: 66.6%
- growth inhibition (GI) [21]: 99.54%
- Activity [22]: 99.31%

SMILES: Cc1ccc(-c2nnn(CCCN3CCOCC3)n2)cc1
- growth inhibition (GI) [1]: 99.16%
- growth inhibition (GI) [2]: 99.15%
- Metabolic activity [3]: 54.14%
- growth inhibition (GI) [4]: 99.09%
- residual activity [5]: 85.87%
- growth inhibition (GI) [6]: 99.36%
- residual activity [7]: 93.31%
- residual activity [8]: 100%
- Activity [9]: 95.72%
- growth inhibition (GI) [10]: 99.31%
- Activity [11]: 99.44%
- Metabolic activity at 20 µg/mL [12]: 61.7%
- Metabolic activity [13]: 69.42%
- growth inhibition (GI) [14]: 99.77%
- growth inhibition (GI) [15]: 98.27%
- Activity [16]: 57.6%
- Activity [17]: 99.57%
- growth inhibition (GI) [18]: 99.59%
- Metabolic activity at 80 µg/mL [19]: 73.4%
- Metabolic activity [20]: 40.06%
- growth inhibition (GI) [21]: 99.55%
- Activity [22]: 99.18%
